The whole screen tested about 240,000 compounds, of which about 950 (0.4%) were called active.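 How the source made its calls: active means lipid droplet intensity inhibited by at least 50%, with more than 500 cells counted; inconclusive means wells with under 300 cells, treated as cytotoxic; inactive means the rest.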 Only a selection was taken, and actives are over-represented in it overall.
Assay: oleate-induced lipid droplet accumulation in AML12 cells – imaging, high-throughput imaging, BODIPY stain, primary screen (AID 1656);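 on cell count: cells counted across two imaged fields per well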
Conditions: AML12 mouse hepatocytes, oleate lipid droplets, at 6.5 µM; cell count: measured here: cell count, cytotoxicity flag; inhibition: stronger effect = higher value
In short: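 Technique: fluorescence imaging, 20x objective, two fields per well / Assay system: AML12 hepatocytes (mouse) / Measure: % inhibition of lipid droplet signal / Doses: 6.5 µM single-point dosing / Incubation: overnight exposure / Reagent: 100 µM oleic acid challenge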

SMILES	cell count	inhibition
COc1ccccc1N1CCN(S(=O)(=O)c2ccc3c(c2)NC(=O)CS3)CC1	687 cells	-12.7% (inactive)
CCOc1ccc(CCNC(=O)Nc2ccccc2)cc1OCC	809 cells	118% (active)
O=C1CCC(C(=O)N2CCN(c3ccccc3Cl)CC2)CN1CC1CCCCC1 (stereo unspecified)	746 cells	0% (inactive)
O=C(NC(=S)Nc1ccccc1N1CCCCC1)c1ccc(F)cc1	720 cells	8.8% (inactive)
Cc1ccccc1OCC(=O)Nc1ccc(S(=O)(=O)N2CCOCC2)cc1	768 cells	-7.1% (inactive)
O=C(C1CCCN(S(=O)(=O)c2ccc([N+](=O)[O-])cc2)C1)N1CCCCC1 (stereo unspecified)	814 cells	0.4% (inactive)
O=C(c1ccccc1)N1CCC(CC2CC(c3ccc(Cl)cc3)=NO2)(C(=O)NCC2CCCCC2)CC1 (stereo unspecified)	817 cells	-15.1% (inactive)
CCCCN(CCCC)CCCNC(=O)CN1C(=O)COc2ccc(S(=O)(=O)N3CCC(C)CC3)cc21	789 cells	10.1% (inactive)
COc1ccccc1CNC(=O)C1CCN(S(=O)(=O)c2ccc3c(c2)CC(C)N3C(=O)C2CC2)CC1 (stereo unspecified)	719 cells	-4.5% (inactive)
C(=N\N1CCN(c2ccccn2)CC1)/C1=C(N2CCOCC2)C(=C/c2ccccc2)/CC1	680 cells	-4.6% (inactive)
Cc1c(C(=O)N(Cc2ccccc2)Cc2cccnc2)cnn1-c1ccc(F)cc1	648 cells	-6% (inactive)
O=c1[nH]cccc1-c1nc2ccccc2n1Cc1ccc(Cl)cc1	844 cells	10.1% (inactive)
Cc1cc(-n2nc(C)cc2C)n2nc(C)c(-c3ccccc3)c2n1	801 cells	10% (inactive)
CCN(CC)c1ccc(NC(=O)CCc2nnc3ccc(N4CCCCC4)nn23)c(C)c1	801 cells	3.4% (inactive)
O=C(Nc1ccc(F)cc1)c1ccc(S(=O)(=O)NCc2cccnc2)cc1	806 cells	-51.8% (inactive)
Cc1ccc(-n2nc3c(=O)n(C(C)C(=O)NCc4ccc5c(c4)OCO5)nc(C)c3c2C)cc1 (stereo unspecified)	665 cells	15.4% (inactive)
Cc1ccc(/C=C2/SC(=S)N(CCC(=O)NCCCN3CCOCC3)C2=O)cc1	794 cells	-18.3% (inactive)
COCCCNC(=O)CN1C(=O)CSc2ccc(S(=O)(=O)N3CCOCC3)cc21	798 cells	59.7% (active)
Cc1ccc(C)c(S(=O)(=O)N2CCCOC2CNC(=O)C(=O)NC2CCCCC2)c1 (stereo unspecified)	690 cells	-1.2% (inactive)
O=[N+]([O-])c1cc(C(F)(F)F)ccc1NN=C1CCCC1	631 cells	1.6% (inactive)
CCn1c(SCc2cccc(C(=O)O)c2)nnc1-c1ccc(Cl)cc1	802 cells	11.8% (inactive)
O=C(CCCN1C(=O)/C(=C\c2ccco2)SC1=S)Nc1cccc2ccccc12	553 cells	-6.6% (inactive)
CC(=O)c1cccc(NC(=O)CN2C(=O)c3cccnc3Oc3ccc(Cl)cc32)c1	693 cells	-16.7% (inactive)
CC(C)(C)NC(=O)Cn1cnc2cc([N+](=O)[O-])ccc2c1=O	720 cells	58.1% (active)
Cc1ccc(CNC(=O)CCS(=O)(=O)c2ccc3c(c2)CC(C)N3C(=O)C2CC2)o1 (stereo unspecified)	715 cells	-2.5% (inactive)

SMILES	cell count	inhibition
CC(C)c1ccc(N(C(=O)c2ccco2)C(C(=O)NC2CCCC2)c2cccnc2)cc1 (stereo unspecified)	761 cells	-17.7% (inactive)
COc1ccc(CCNC(=O)COC(=O)/C=C/c2cccs2)cc1OC	727 cells	2.8% (inactive)
COc1ccc(NC(=O)NCCN2CCN(c3ccc(C)cc3)CC2)c(Cl)c1	800 cells	-0.4% (inactive)
O=C(Nc1ccccc1C(=O)Nc1ccncc1)c1ccc([N+](=O)[O-])cc1	805 cells	10.9% (inactive)
CCN(C(=O)COc1ccc(C(=O)c2ccccc2)cc1)c1ccccc1	592 cells	-18.3% (inactive)
COc1cc(SC)ccc1C(=O)N(Cc1ccccc1)c1ccccc1	608 cells	-8.6% (inactive)
CCCN(CCC)c1nc2c(C)cccn2c(=O)c1/C=C1/SC(=S)N(Cc2ccco2)C1=O	775 cells	57.5% (active)
Cc1nc2cc(C(F)(F)F)ccc2n1CCNc1nc(-c2cc(Cl)c(N)c(Cl)c2)cs1	750 cells	8.1% (inactive)
N#C/C(=C/c1ccc(N2CCOCC2)o1)C(=O)N1CCOCC1	636 cells	-9.6% (inactive)
CCOC(=O)N1CCN(C(=O)c2ccc3c(=O)n(CCc4ccc(OC)c(OC)c4)c(=O)[nH]c3c2)CC1	684 cells	16.5% (inactive)
Cc1nc(SCC(=O)Nc2cc(C)on2)c2c3c(sc2n1)CCCC3	678 cells	5.3% (inactive)
CCc1cccc(NC(=O)CCCN2C(=O)C(c3ccccc3)Oc3cccnc32)c1 (stereo unspecified)	663 cells	-3.4% (inactive)
CC(Cc1cccs1)N(Cc1ccc(Cl)cc1)C(=O)c1ccncc1 (stereo unspecified)	838 cells	-16% (inactive)
Cc1cc(C(=O)NC2CCCc3c2cnn3-c2cccc(C)c2C)c(C)o1 (stereo unspecified)	865 cells	59.9% (active)
COc1cccc(Cn2cc(/C=N/NC(=O)c3cc(O)cc(O)c3)c3ccccc32)c1	740 cells	-2.5% (inactive)
Cc1cc(N2CCCC2)n2nc(C)c(-c3ccccc3)c2n1	697 cells	51.4% (active)
O=C(CN1CCc2cc3c(cc2C1)OCCCO3)Nc1ccccc1	784 cells	77.1% (active)
Cc1ccc(Nc2cc(C)nc3c(C)ccc([N+](=O)[O-])c23)cc1	674 cells	57.6% (active)
CC1CCN(CCCn2c(SCC(=O)NC3CCCC3)nc3ccccc3c2=O)CC1	704 cells	-17.3% (inactive)
CCCN1CCn2c3c(c4cc(Br)ccc42)CCCC31 (stereo unspecified)	795 cells	-5.9% (inactive)
O=C(CSc1nc2nccnc2c(=O)n1Cc1cccs1)Nc1ccccc1F	782 cells	2.9% (inactive)
COc1ccc(C)cc1N(C(=O)Cn1nnc(-c2ccc(C)o2)n1)C(C(=O)NC1CCCC1)c1ccncc1 (stereo unspecified)	749 cells	-20.1% (inactive)
O=C(/C=C/c1ccc([N+](=O)[O-])o1)NNC(=O)c1ccc(F)cc1	473 cells	-82% (inactive)
Cc1ccc(N2C(=O)C(NC(=O)c3c(F)cccc3F)(C(F)(F)F)C3=C2CC(C)(C)CC3=O)cc1 (stereo unspecified)	635 cells	63.8% (active)
COc1ccc(CCNC(=O)c2ccccc2OCc2ccccc2)cc1	773 cells	-18.7% (inactive)

SMILES	cell count	inhibition
Cc1ccc(O)c(/C=N/NC(=O)COc2ccc3c(C)cc(=O)oc3c2)c1	786 cells	-1.7% (inactive)
Cn1c(=O)cc(SCC(=O)N2CCCC2)c2cc(Cl)ccc21	775 cells	9% (inactive)
COc1cc(/C=N/NC(=O)Nc2ccccc2)ccc1OCCOc1ccccc1C	674 cells	94.6% (active)
O=C(Nc1ncc([N+](=O)[O-])s1)C1COc2ccccc2O1 (stereo unspecified)	840 cells	-18.9% (inactive)
COc1ccc(Cl)cc1NC(=O)CN(C)C(=O)CCCc1c[nH]c2ccccc12	812 cells	53.5% (active)
COc1ccc(NC(=O)CN2C(=O)COc3ccc(S(=O)(=O)N4CCOCC4)cc32)c(OC)c1	694 cells	-1.6% (inactive)
CCOc1ccccc1-c1cc(C(=O)N/N=C(\C)c2cccnc2)c2ccccc2n1	660 cells	-32% (inactive)
Cc1c2cnn(CC(=O)NCc3ccccn3)c(=O)c2c(C)n1Cc1ccc(Cl)cc1	683 cells	-9.1% (inactive)
CC(NC(=O)c1cccc2ccccc12)c1ccc2c(c1)CCCC2 (stereo unspecified)	688 cells	57.9% (active)
CC(=O)c1ccc(NC(=O)c2sc3nc4n(c(=O)c3c2C)CCCCC4)cc1	749 cells	9.9% (inactive)
Cc1ccc(-c2csc(NC(=O)Cc3cccs3)n2)cc1C	732 cells	12.4% (inactive)
CCn1cc(S(=O)(=O)c2cccc(C)c2)c(=O)c2cc(F)c(N3CCN(C)CC3)cc21	738 cells	7.2% (inactive)
CC(C)(C)NS(=O)(=O)c1ccc(NC(=O)C2CCCO2)cc1 (stereo unspecified)	829 cells	2.6% (inactive)
COc1cccc(OCC(O)CNC(=O)c2oc3c(C)c(C)ccc3c2C)c1 (stereo unspecified)	871 cells	-0.2% (inactive)
CC(C)=CCCC(C)CN1CCC(n2nccc2NC(=O)c2ccccc2)CC1 (stereo unspecified)	722 cells	2.9% (inactive)
CCC(=O)N1CCN(c2ccccc2NC(=O)COc2cccc(C)c2C)CC1	823 cells	-15% (inactive)
O=[N+]([O-])c1ccccc1N/N=C1\CCc2ccccc21	658 cells	60.3% (active)
Cc1cc(N2CCN(c3ccccc3)CC2)nc(N2CCOCC2)n1	649 cells	-5.7% (inactive)
Cc1cc(CN(C)C(=O)c2cc(COc3ccc(C)c(C)c3)on2)n[nH]1	697 cells	-6.7% (inactive)
O=C(c1ccccc1)N1N=C(c2ccccc2O)CC1c1ccc(Br)cc1 (stereo unspecified)	868 cells	1.5% (inactive)
Cc1ccc2cc(C)c(N3CCN(c4ccc(F)cc4)CC3)nc2c1	820 cells	15% (inactive)
Cc1ccccc1NC(=O)CSc1ccc2nnc(-c3ccccn3)n2n1	640 cells	22.7% (inactive)
CC(C)c1ccc2oc(=O)cc(CN3CCN(Cc4ccccc4)CC3)c2c1	850 cells	-0.8% (inactive)
